T cruzi inh – T. cruzi replication inhibition. T. cruzi beta-gal in NIH3T3, luminescence, 90 h. inhibition, % (no concentration beside the values). hit rate 1.4% among 300,000. AID 1885;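 active = mean inhibition across valid replicates above about 55%, limit read from the data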;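 also: signal also drops with host cell toxicity which is not excluded here; 0% = plate median of DMSO wells and 100% = zero luminescence signal; higher percent means less beta-gal luminescence so fewer parasites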
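System – NIH/3T3 host cells with β-galactosidase reporter T. cruzi · Doses – single 50 nL compound addition per well in DMSO · Reagent – 5000 T. cruzi trypomastigotes/well · Medium – Low-serum DMEM with 2% FBS · Timing – ≥90 h infection period, 3 h prior cell attachment · Evaluation – parasite load inhibition, % · Technique – GalScreen luminescence, 60 min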
CaV13 FRET inh – Disruptors of the CACNA1D IQ motif to Ca2+-dependent inactivation inhibitor domain association, primary screening, Förster resonance energy transfer in intact living …. HEK cells, CFP/YFP FRET ICDI-IQ, plate reader, 10 min; percent FRET-ratio fall versus neutral wells. AID 743397. inhibition, % at 12.3 µM. hit rate 0.098% among 340,000;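 active = mean replicate inhibition of at least 30% and at least 1% of replicates passing that level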;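 also: 0% = median of the neutral control wells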
PfHsp90 yeast 2 – inhibits growth of yeast expressing Plasmodium falciparum Hsp90; AID 504621; inhibition, % at 9.4 µM; hit rate 0.32% among 310,000; S. cerevisiae expressing PfHsp90, BacTiter-Glo ATP, 48 h; yeast lacking PDR1 and PDR3 efflux regulators;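 active = every replicate shows inhibition above about 80%, whatever the replicate mean, limit read from the data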;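 also: 0% = DMSO neutral controls and 100% = 20 µM radicicol positive controls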
PvdQ acylase – P. aeruginosa PvdQ acylase inhibition; hit rate 0.063% among 340,000; inhibition, % at 10 µM; purified PvdQ acylase, fluorescence plate reader; in the data active = inhibition above about 30%, passing the limit was not always enough;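 also: 0% = vehicle neutral wells and 100% = reference inhibitor wells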
Glyco luc inh – blocks N-linked glycosylation in D54 reporter cells; D54 ERlucT glycosylation luciferase reporter, 24 h; percent of 100 nM tunicamycin response; hit rate 0.23% among 360,000; AID 588692; reporter increase, % at 12.5 µM;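 active = mean luciferase reporter signal, scaled so untreated is 0 and the glycosylation-blocking control 100, at or above a set limit in every replicate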;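 also: luciferase carries N-glycosylation sites so blocking glycosylation raises the light; 0% = median of neutral control wells and 100% = median of 100 nM tunicamycin wells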
HSF1 activator – increases HSF-1 driven luciferase reporter signal | AID 504408 | hit rate 1.7% among 300,000 | activation, % at 9 µM | NIH3T3-HGL HSF-1 luciferase reporter, MG132, 8 h; 100% = twice DMSO control signal;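 active = mean replicate activation of at least 50% with a set share of replicates each reaching 50%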;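 also: 0% = median of the neutral control wells and 100% = twice that signal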
* = called active by the depositor. In the library only some 3% were active in any assay of this set; here they are far more common.

Results for Cc1ccc2c(C)nc(N/C(N)=N/S(=O)(=O)c3ccc([N+](=O)[O-])cc3)nc2c1 ?
T cruzi inh: 55*; CaV13 FRET inh: -4; PvdQ acylase: -1; Glyco luc inh: 3; HSF1 activator: 7

How did Cc1c(C(=O)Nc2ccc(Cl)cc2)c2ccccn2c1CCc1ccncc1 do in these assays?
T cruzi inh: 63*; CaV13 FRET inh: -5; PfHsp90 yeast 2: -1; PvdQ acylase: -7; Glyco luc inh: -4; HSF1 activator: 66*

Results for COc1ccc(CN2CCC[C@]3(N[C@H](c4ccc(C(F)(F)F)cc4)[C@@H]4C(=O)N(Cc5ccccc5)C(=O)[C@@H]43)C2=O)cc1 ?
CaV13 FRET inh: -2; Glyco luc inh: 3

Results for C/C(CC(=O)Nc1ccc(C)c(Cl)c1)=N\NC(=O)Cc1ccccc1 ?
T cruzi inh: -4; CaV13 FRET inh: -3; PfHsp90 yeast 2: 15; PvdQ acylase: 10; Glyco luc inh: -2; HSF1 activator: inconclusive

How did COc1ccccc1NC(=O)C(=O)Nc1ccccn1 do in these assays?
T cruzi inh: 1; CaV13 FRET inh: -9; PfHsp90 yeast 2: 5; PvdQ acylase: -13; Glyco luc inh: -6; HSF1 activator: 59*

What do the screens show for `S=C(SCc1c(Cl)cccc1Cl)N1CCSCC1`?
CaV13 FRET inh: -4

How did Cc1cc(NCCN2CCOCC2)n2c(nc3ccccc32)c1C#N do in these assays?
T cruzi inh: 10; CaV13 FRET inh: -5; PfHsp90 yeast 2: 9; PvdQ acylase: -7; Glyco luc inh: 2; HSF1 activator: -2

How did CCC1CC(C(=O)O)CC(=O)N1 (centres undefined) do in these assays?
CaV13 FRET inh: -12; Glyco luc inh: 1

How did O=C(O)C(=O)/C(=C\c1cccc(Cl)c1)c1ccc2ccccc2n1 do in these assays?
T cruzi inh: 0; CaV13 FRET inh: -2; PfHsp90 yeast 2: -15; PvdQ acylase: -9; Glyco luc inh: -2; HSF1 activator: 60*

What do the screens show for `COc1cccc(C(=O)CC(C#N)c2ccc(F)cc2)c1` (centres undefined)?
T cruzi inh: -8; PfHsp90 yeast 2: 1; PvdQ acylase: 69*; Glyco luc inh: 0; HSF1 activator: -3

How did CC(C)(C)SCCNC(=O)c1ccc(Cl)c([N+](=O)[O-])c1 do in these assays?
T cruzi inh: -8; CaV13 FRET inh: -5; PfHsp90 yeast 2: 102*; PvdQ acylase: -6; Glyco luc inh: 2; HSF1 activator: 19

How did CC(=O)Nc1nc(-c2cccc3ccccc23)cs1 do in these assays?
T cruzi inh: 57*; CaV13 FRET inh: -4; PfHsp90 yeast 2: -2; PvdQ acylase: -23; Glyco luc inh: 1; HSF1 activator: 26

Results for Cc1ccc(C(=O)O/N=C/c2c(C(F)(F)F)nn(C)c2Sc2ccc(Cl)cc2)cc1 ?
T cruzi inh: -14; CaV13 FRET inh: -5; PfHsp90 yeast 2: -19; PvdQ acylase: -4; Glyco luc inh: 0; HSF1 activator: -9

Results for CCC1Nc2ncnc(N3CCN(c4ccccc4)CC3)c2N(Cc2ccc(Br)cc2)C1=O (centres undefined) ?
T cruzi inh: 58*; CaV13 FRET inh: -8; PfHsp90 yeast 2: -36; PvdQ acylase: 8; Glyco luc inh: 0; HSF1 activator: 4

How did CC(=O)O[C@@H]1[C@H](Oc2c(O)c(C)c3c4c2[C@H](C)CC[C@H]4[C@H](C)C[C@@H]3C=C(C)C)O[C@@H](C)[C@@H](O)[C@H]1O do in these assays?
Glyco luc inh: 0

What do the screens show for `O=c1oc2c(CN3CCN(CCO)CC3)c(O)ccc2cc1-c1ccccn1`?
T cruzi inh: -8; CaV13 FRET inh: active; PfHsp90 yeast 2: -8; PvdQ acylase: -25; Glyco luc inh: 0; HSF1 activator: 5

Results for COC(=O)c1cc2c(c3c4cc(OC)ccc4n(S(=O)(=O)c4ccccc4)c13)C(=O)N(C)C2 ?
CaV13 FRET inh: -4

What do the screens show for `O=[N+]([O-])c1ccc(N2CCN(S(=O)(=O)c3ccc(Cl)cc3)CC2)cc1NCc1cccnc1`?
T cruzi inh: 60*; CaV13 FRET inh: -6; PfHsp90 yeast 2: 1; PvdQ acylase: 10; Glyco luc inh: -4; HSF1 activator: 30

How did CC(C)N1CCN(Cc2ccc(-c3ccccc3)cc2)CC1CCO (centres undefined) do in these assays?
T cruzi inh: 35; CaV13 FRET inh: -5; PfHsp90 yeast 2: -14; PvdQ acylase: -9; Glyco luc inh: -2; HSF1 activator: -6

Results for Cc1cc(C)cc(N=Cc2ccc([N+](=O)[O-])s2)c1 ?
T cruzi inh: 37; CaV13 FRET inh: -5; PfHsp90 yeast 2: 106*; PvdQ acylase: -8; Glyco luc inh: 22; HSF1 activator: 8

Results for O=C(COC(=O)c1c(F)cccc1F)NC(=O)NCc1ccccc1 ?
CaV13 FRET inh: -9; Glyco luc inh: 3

How did CCOc1cc(/C=C2/NC(=O)N(Cc3ccccc3F)C2=O)ccc1O do in these assays?
T cruzi inh: -12; PfHsp90 yeast 2: 8; PvdQ acylase: -19; Glyco luc inh: 3; HSF1 activator: 86*

Results for CCCCCCCCN1C(=O)[C@@H](CC(=O)NCc2cccc3ccccc23)C[C@@]2(C(=O)OC)C1=C[C@H](C1CCCC1)O[C@@H]2C ?
CaV13 FRET inh: -6

How did COc1cccc(CNc2nc3cc(C(C)=C(C)C)sc3c(=O)n2C)c1 do in these assays?
CaV13 FRET inh: -8; Glyco luc inh: -3

How did O=[N+]([O-])c1ccc(N2CCN(S(=O)(=O)c3ccccc3)CC2)cc1NCc1cccnc1 do in these assays?
T cruzi inh: 20; CaV13 FRET inh: -1; PfHsp90 yeast 2: 21; PvdQ acylase: -10; Glyco luc inh: -2; HSF1 activator: 25

Results for CSc1ccc(C(=O)NCC2CCN(C(=O)C(=O)c3cc4ccccc4o3)CC2)cc1 ?
CaV13 FRET inh: -6

How did COc1ccc(CC(=O)Nc2nccs2)cc1OC do in these assays?
T cruzi inh: -4; CaV13 FRET inh: -3; PfHsp90 yeast 2: -15; PvdQ acylase: -7; Glyco luc inh: 1; HSF1 activator: 17

How did Cc1ccccc1OCC(=O)Nc1cc(S(=O)(=O)N2CCCCC2)ccc1N1CCN(C)CC1 do in these assays?
T cruzi inh: 58*; CaV13 FRET inh: 1; PfHsp90 yeast 2: 11; PvdQ acylase: -1; Glyco luc inh: -3; HSF1 activator: 13

How did Cn1cc(C(=O)N/N=C/C(Br)=C/c2ccccc2)ccc1=O do in these assays?
T cruzi inh: -12; CaV13 FRET inh: -3; PfHsp90 yeast 2: 24; PvdQ acylase: -7; Glyco luc inh: 25*; HSF1 activator: 90*

Screens deposited in PubChem by Broad Institute.
